Tests used:
[1] = Tmax in cynomolgus monkey plasma at 50 mg/kg, po qd for 4 days; format: ADME, organism-based, Macaca fascicularis; design: dose 50 mg/kg, route oral
Summary of the method: (§1)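 Oral gavage (dog gastric, monkey nasogastric), 50 mg/kg in 20% w/v hydroxypropyl-β-cyclodextrin in water, 2.5 mL/kg, once daily for 4 consecutive days. Blood sampled into K2EDTA at 1, 2, 4, 6, 12 and 24 h postdose on day 3. Prodrug in plasma quantified by LC/MS/MS, noncompartmental analysis.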

Rattus norvegicus [2] = test: Toxicity in rat assessed as change in body weight at 50 to 1800 mg/kg, po after 14 days; format: organism-based; design: dose 50-1800 mg/kg, route oral; details: in vivo, 336 h
Summary of the method: (§2)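 Rats (CD SD, 4–5 weeks, 76–100 g) given a single oral dose of 50, 300 or 1800 mg/kg, or vehicle (30% PEG400/30% Tween 20/20% corn oil/20% water). Observed daily for 14 days with daily body weights. Necropsy on day 15 with macroscopic examination and liver and paired kidney weights.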

[3] = Half life in simulated intestinal fluid of pH 7.5 at 50 ug/mL; format: physicochemical
Summary of the method: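 Compound at 50 μg/mL in simulated gastric fluid (pH 1.2) or simulated intestinal fluid (pH 7.5), 37 °C, 20 h. Injected by reverse-phase HPLC every 2 h, peak area at 260 nm.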

Rattus norvegicus [4] = test: Toxicity in rat assessed as change in kidney weight at 50 to 1800 mg/kg, po after 14 days; format: organism-based; design: dose 50-1800 mg/kg, route oral; details: in vivo, 336 h; summary of the method: as §2
[5] = Cytotoxicity against human erythroid progenitor cells after 14 to 16 days
Rattus norvegicus [6] = test: Toxicity in rat assessed as mortality at 50 to 1800 mg/kg, po after 14 days; format: organism-based; design: dose 50-1800 mg/kg, route oral; details: in vivo, 336 h; summary of the method: as §2
Hepatitis C virus [7] = test: Antiviral activity against HCV infected in human clone A cells assessed as inhibition of cellular rRNA replication at 50 uM; format: functional, Hepacivirus hominis
[8] = Tmax in dog plasma at 50 mg/kg, po qd for 4 days; format: ADME, organism-based, Canis lupus familiaris; design: dose 50 mg/kg, route oral; summary of the method: as §1
Rattus norvegicus [9] = test: Tmax in rat liver assessed as 2'-F-2'-C-Methyluridine-5''-TP level at 50 mg/kg, po; format: ADME, organism-based; design: dose 50 mg/kg, route oral; details: in vivo
Summary of the method: (§3)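 Rats given a single oral gavage dose of 50 mg/kg in 0.5% carboxymethylcellulose sodium, 5 mL/kg. Livers taken at 0.5, 1, 2, 4, 6 and 12 h after CO2 sacrifice and ice-cold saline perfusion, then snap-frozen. Homogenized in 3 volumes of cold 70% methanol with 20 mM EDTA/EGTA. Triphosphate measured by LC/MS/MS (ESI, MRM negative mode), noncompartmental analysis.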

HepG2 = test: Cytotoxicity against human HepG2 cells at 100 uM; format: cell-based; details: hepg2, 100 µM
Summary of the method: (§4)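 Huh7, HepG2 and BxPC3 cells at 2 × 10^3 per well, CEM at 5 × 10^3 per well. Compound serially diluted from 100 μM, 8 days at 37 °C. MTS added for 2 h, absorbance read at 490 nm with medium-only blanks. CC50 taken relative to untreated cells.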

[10] = Cytotoxicity against human BxPC3 cells at 100 uM; format: cell-based; details: bxpc-3, 100 µM; summary of the method: as §4
[11] = AUC (0 to infinity) in dog plasma at 50 mg/kg, po qd for 4 days; format: ADME, organism-based, Canis lupus familiaris; design: time infinity, dose 50 mg/kg, route oral; summary of the method: as §1
Cynomolgus monkey [12] = test: Metabolic stability in cynomolgus monkey liver assessed as prodrug level at 50 mg/kg, po; format: ADME, organism-based, Macaca fascicularis; design: dose 50 mg/kg, route oral; details: in vivo
Summary of the method: (§5)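 Dogs and cynomolgus monkeys gavaged once daily with 50 mg/kg in 20% w/v hydroxypropyl-β-cyclodextrin for 4 days. At 4 h postdose on day 4, under pentobarbital, the liver was perfused with ice-cold saline via a portal cannula. Five lobe samples were snap-frozen and homogenized in 3 volumes of cold 70% methanol with 20 mM EDTA/EGTA. Prodrug and triphosphate measured by LC/MS/MS.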

CCRF-CEM = test: Cytotoxicity against human CEM cells at 100 uM; format: cell-based; summary of the method: as §4
Canis familiaris [13] = test: Metabolic stability in dog liver assessed as prodrug level at 50 mg/kg, po; format: ADME, organism-based, Canis lupus familiaris; design: dose 50 mg/kg, route oral; details: in vivo; summary of the method: as §5
[14] = Cytotoxicity against HuH7 cells at 100 uM; format: cell-based; details: human, huh-7, 100 µM; summary of the method: as §4
Homo sapiens = species on record: Homo sapiens; test: Half life in human plasma at 100 uM
[15] = Cmax in cynomolgus monkey plasma at 50 mg/kg, po qd for 4 days; format: ADME, organism-based, Macaca fascicularis; design: dose 50 mg/kg, route oral; summary of the method: as §1
Rattus norvegicus [16] = test: Toxicity in rat assessed as change in macroscopic pathology at 50 to 1800 mg/kg, po after 14 days; format: organism-based; design: dose 50-1800 mg/kg, route oral; details: in vivo, 336 h; summary of the method: as §2
Rattus norvegicus [17] = test: Cmax in rat liver assessed as 2'-F-2'-C-Methyluridine-5''-TP level at 50 mg/kg, po; format: ADME, organism-based; design: dose 50 mg/kg, route oral; details: in vivo; summary of the method: as §3
Hepatitis C virus [18] = test: Antiviral activity against HCV infected in human clone A cells; format: functional, Hepacivirus hominis; details: Hepatitis C virus
Summary of the method: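 Clone A replicon cells seeded at 1500 cells/well. Compounds serially diluted in G418-free culture medium and added, then incubated 4 days at 37 °C in 5% CO2. HCV RNA quantified by real-time RT-PCR as ΔCt relative to the mean no-drug control.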

[19] = Half life in human liver S9 fraction at 100 uM; format: ADME, subcellular
Summary of the method: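 Compound at 100 μM in 50 mM K2HPO4 pH 7.4 with 5 mM MgCl2. Started with 4 mg/mL human liver S9 at 37 °C. Samples at 0–24 h quenched with acetonitrile. Parent remaining measured by LC/MS/MS peak area relative to 0 h, and half-life calculated.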

Rattus norvegicus [20] = test: AUC (0 to infinity) in rat liver assessed as 2'-F-2'-C-Methyluridine-5''-TP level at 50 mg/kg, po; format: ADME, organism-based; design: time infinity, dose 50 mg/kg, route oral; details: in vivo; summary of the method: as §3
[21] = AUC (0 to t) in dog plasma at 50 mg/kg, po qd for 4 days; format: ADME, organism-based, Canis lupus familiaris; design: dose 50 mg/kg, route oral; summary of the method: as §1
[22] = Cytotoxicity against human myeloid progenitor cells after 14 to 16 days
[23] = Half life in simulated gastric fluid at pH 1.2 at 50 ug/mL; format: physicochemical
Summary of the method: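 Compound at 50 μg/mL in simulated gastric fluid (pH 1.2) or simulated intestinal fluid (pH 7.5), 37 °C, 20 h. Injected by reverse-phase HPLC every 2 h, peak area at 260 nm. Percent parent remaining relative to 0 h, giving half-life.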

[24] = Permeability by PAMPA assay; format: ADME; details: read-out: permeability
Summary of the method: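 PAMPA with a lecithin-in-dodecane (20 mg/mL) coated filter donor. Donor held 200 μg/mL compound in PBS pH 7.4 with 2% DMSO; acceptor held PBS with 2% DMSO. Left 24 h. Donor and acceptor concentrations measured by LC/MS/MS (MRM), and Pe calculated from concentrations, volumes, filter area and time.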

[25] = Cmax in dog plasma at 50 mg/kg, po qd for 4 days; format: ADME, organism-based, Canis lupus familiaris; design: dose 50 mg/kg, route oral; summary of the method: as §1
Rattus norvegicus [26] = test: Toxicity in rat assessed as change in liver weight at 50 to 1800 mg/kg, po after 14 days; format: organism-based; design: dose 50-1800 mg/kg, route oral; details: in vivo, 336 h; summary of the method: as §2
Rattus norvegicus [27] = test: AUC (0 to t) in rat liver assessed as 2'-F-2'-C-Methyluridine-5''-TP level at 50 mg/kg, po; format: ADME, organism-based; design: dose 50 mg/kg, route oral; details: in vivo; summary of the method: as §3
Canis familiaris [28] = test: Metabolic stability in dog liver assessed as 2'-F-2'-C-Methyluridine-5''-triphosphate level at 50 mg/kg, po; format: ADME, organism-based, Canis lupus familiaris; design: dose 50 mg/kg, route oral; details: in vivo; summary of the method: as §5
[29] = AUC (0 to t) in cynomolgus monkey plasma at 50 mg/kg, po qd for 4 days; format: ADME, organism-based, Macaca fascicularis; design: dose 50 mg/kg, route oral; summary of the method: as §1
Cynomolgus monkey [30] = test: Metabolic stability in cynomolgus monkey liver assessed as 2'-F-2'-C-Methyluridine-5''-triphosphate level at 50 mg/kg, po; format: ADME, organism-based, Macaca fascicularis; design: dose 50 mg/kg, route oral; details: in vivo; summary of the method: as §5
[31] = AUC (0 to infinity) in cynomolgus monkey plasma at 50 mg/kg, po qd for 4 days; format: ADME, organism-based, Macaca fascicularis; design: time infinity, dose 50 mg/kg, route oral; summary of the method: as §1

Structure (SMILES)	Tmax [1]	Activity (Rattus norvegicus [2])	Activity (Rattus norvegicus [4])	IC50 [5]	Activity (Rattus norvegicus [6])	inhibition at 50 µM (Hepatitis C virus [7])	Tmax [8]	Tmax (Rattus norvegicus [9])	Activity (HepG2)	Activity [10]	AUC(0-inf) [11]	Drug uptake (Cynomolgus monkey [12])	Activity (CCRF-CEM)	Drug uptake (Canis familiaris [13])	Activity [14]	Cmax [15]	Activity (Rattus norvegicus [16])	Cmax (Rattus norvegicus [17])	EC90 (Hepatitis C virus [18])	half-life at 100 µM [19]	also measured
C[C@H](NP(=O)(OC[C@H]1O[C@@H](n2ccc(=O)[nH]c2=O)[C@](C)(F)[C@@H]1O)Oc1ccc(F)cc1)C(=O)OC1CCCCC1 (stereo partly drawn)	6 h	Non-toxic	Non-toxic	37 µM	Non-toxic	52.1%	0.25 h	4 h	Non-toxic	Non-toxic	0.062 µg·h/mL	13 ng/g	Non-toxic	8.72 ng/g	Non-toxic	0.0018 µg/mL	Non-toxic	716 ng/g	0.04 µM	0.18 h	half-life at 50 ug/mL [3]: > 20 h; half-life at 100 µM (Homo sapiens): > 24 h; AUC (Rattus norvegicus [20]): 9888 ng·h/g; AUC(0-t) at 96 h [21]: 0.054 µg·h/mL; IC50 [22]: 30 µM; half-life at 50 ug/mL [23]: 20 h; Papp [24]: 4.88 nm/s; Cmax [25]: 0.036 µg/mL; Activity (Rattus norvegicus [26]): Non-toxic; AUC (Rattus norvegicus [27]): 8937 ng·h/g; Drug uptake (Canis familiaris [28]): 476 ng/g
CC(C)OC(=O)[C@H](C)NP(=O)(OC[C@H]1O[C@@H](n2ccc(=O)[nH]c2=O)[C@](C)(F)[C@@H]1O)Oc1ccccc1 (stereo partly drawn)	1 h	Non-toxic	Non-toxic	> 50 µM	Non-toxic	25.9%	0.5 h	4 h	Non-toxic	Non-toxic	6.9 µg·h/mL	177 ng/g	Non-toxic	612 ng/g	Non-toxic	0.033 µg/mL	Non-toxic	1934 ng/g	0.52 µM	0.57 h	AUC(0-t) at 96 h [29]: 0.086 µg·h/mL; Drug uptake (Cynomolgus monkey [30]): 57 ng/g; AUC (Rattus norvegicus [20]): 18080 ng·h/g; AUC(0-inf) [31]: 0.17 µg·h/mL; AUC(0-t) at 96 h [21]: 6.89 µg·h/mL; IC50 [22]: > 50 µM; half-life at 50 ug/mL [23]: 22 h; Papp [24]: 0.46 nm/s; Cmax [25]: 6.18 µg/mL; Activity (Rattus norvegicus [26]): Non-toxic; AUC (Rattus norvegicus [27]): 16796 ng·h/g; Drug uptake (Canis familiaris [28]): 10560 ng/g
